# Compound activity: PubChem BioAssay, several laboratories
# Most compounds without a hit are left out; they make up all but 3.4% or so of the library.
# UCH37 inh: inhibitors of human UCH37 deubiquitinase, primary screen, biochemical, Ub-AMC cleavage, fluorescence | Ubiquitin carboxyl-terminal hydrolase isozyme L5 (Homo sapiens), Q9Y5K5 | purified proteasome/UCH37 | inhibition, % (test concentration not listed) | 330,000 tested, 0.33% active;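 active = mean inhibition over replicate wells above about 20%, limit read from the data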;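 note: 0% = compound-free wells with enzyme and 100% = wells lacking proteasome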
#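 Material: Human UCH37 enzyme supplied as purified proteasome complex | Schedule: 30 min compound-proteasome preincubation then 25 min substrate reaction, room temperature | Detection: AMC fluorescence from Ub-AMC cleavage, excitation 355 nm, emission 460 nm | Benchmarks: Wells without proteasome as full block, compound-free enzyme plus substrate as uninhibited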
# APOBEC3A inh: APOBEC3A ssDNA deaminase inhibitors, primary screen, selectivity assay for APOBEC3G inhibitor project, biochemical, FAM/TAMRA oligo cleavage fluorescence; recombinant A3A, FAM/TAMRA ssDNA deamination fluorescence; DNA dC->dU-editing enzyme APOBEC-3A (Homo sapiens), P31941; inhibition, % at 20 µM; 330,000 tested, 0.41% active;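 active = at least 40% inhibition at 20 µM here, with at most 30% in a related deaminase screen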;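 note: plate controls were A3A with DMSO for no effect and wells lacking A3A enzyme for full effect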
# Target sequence (P31941 whole entry, looked up): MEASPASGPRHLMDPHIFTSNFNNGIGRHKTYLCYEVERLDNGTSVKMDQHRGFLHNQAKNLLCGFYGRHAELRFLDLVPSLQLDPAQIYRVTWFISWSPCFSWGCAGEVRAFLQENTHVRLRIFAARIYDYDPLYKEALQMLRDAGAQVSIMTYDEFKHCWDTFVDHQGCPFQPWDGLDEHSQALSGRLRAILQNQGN
# APOBEC3G inh: APOBEC3G DNA deaminase inhibitors, primary screen, biochemical, fluorescence, single-stranded DNA substrate, uHTS. 330,000 tested, 0.28% active. recombinant A3G, ssDNA deamination FAM/TAMRA fluorescence. inhibition, % at 20 µM. DNA dC->dU-editing enzyme APOBEC-3G (Homo sapiens), Q9HC16. AID 493012, 2011;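 active = inhibition of at least 40% at 20 µM, with no more than 30% in the related APOBEC3A deaminase screen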;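 note: plate controls were DMSO wells with A3G for no effect and wells lacking A3G enzyme for full effect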
# Arrestin-AP2 inh: inhibitors of beta-arrestin/AP2 binding, primary screen, biochemical, GPCR trafficking, flow cytometry; beta-arrestin 1 C-terminal peptide binding to AP2 beta2-adaptin appendage (human); AID 504490, 2011; FITC-arrestin peptide / GST-AP2 beads; AP2 beta2 appendage carries R879A mutation; inhibition, % at 10 µM; 340,000 tested, 0.31% active;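 active = inhibition above a set limit, near 3 SD of compounds lacking own fluorescence, cut at about 54% in these data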;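 note: plate controls were DMSO wells for no effect and 5 µM unlabelled arrestin peptide for full effect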
#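 Material – AP2 appendage R879A on GSH beads · Buffer or medium – PBS with 0.05% Tween 20 and 0.1% BSA · Probe or stimulus – fluorescein-tagged arrestin peptide at 50 nM final · Incubation – compound with beads 12 min RT, then probe 1 h RT · Detection – high-throughput flow cytometry of beads, ex 488, em 535 nm · Evaluation – percent response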
# PolyA inhibitor: polyadenylation inhibitors in yeast reporter cells, primary screen, luminescence, S. cerevisiae. S. cerevisiae SKY197-pL101 polyadenylation reporter, beta-gal luminescence; efflux-impaired pdr1/pdr3 knockout yeast; score 100 = 6 SD above DMSO. activity score, % at 12 µM. 300,000 tested, 0.02% active. AID 1875, 2009;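 active = lowest replicate activity score at least 50, where 100 means six control SD above control mean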;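 note: yeast exposed to compound for 9 h at 30 °C; higher score means more reporter readthrough which indicates perturbed polyadenylation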
# AHR activator: AHR activators, primary screen, cell-based, luminescence, luciferase reporter, human; activation, % at 5 µM; AHR-responsive luciferase reporter cells; 320,000 tested, 2.5% active; in the data active = activation above about 47%;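 note: 0% = vehicle wells and 100% = reference agonist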
# APOBEC3G confirm: APOBEC3G deaminase inhibitor retest, confirmation, biochemical, fluorescence, single-stranded DNA substrate, single concentration; AID 493152, 2011; inhibition, % at 20 µM; shares compounds with APOBEC3G inh; recombinant A3G ssDNA deaminase, UDG/FAM-TAMRA fluorescence; 890 tested, 72% active;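 active = inhibition reaching a set limit in any replicate at 20 µM, the limit being 80% of the first screen's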
# UDG A3G counter: E. coli UDG inhibitors, confirmation, counter-screen for APOBEC3G inhibitor project, biochemical, single concentration, fluorescence, FAM/TAMRA oligo | shares compounds with APOBEC3G inh | UDG counterscreen | inhibition, % at 20 µM | 710 tested, under 10 active | AID 504715, 2011;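 active = compounds giving 40% or more inhibition at 20 µM in any one of the three replicates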;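 note: plate controls were DMSO wells with UDG and oligo for no effect and DMSO wells lacking both for full effect; inhibitors lower the FAM signal released by uracil excision and alkaline cleavage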
# Target sequence (P12295 whole entry, looked up): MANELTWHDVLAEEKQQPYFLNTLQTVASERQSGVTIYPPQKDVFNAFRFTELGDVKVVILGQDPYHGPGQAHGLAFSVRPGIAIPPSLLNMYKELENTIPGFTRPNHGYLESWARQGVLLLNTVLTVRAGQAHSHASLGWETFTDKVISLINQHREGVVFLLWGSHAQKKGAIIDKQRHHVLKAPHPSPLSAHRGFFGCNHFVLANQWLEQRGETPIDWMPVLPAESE
# * = called active by the depositor; · = not tested or not shown.
SMILES,UCH37 inh,APOBEC3A inh,APOBEC3G inh,Arrestin-AP2 inh,PolyA inhibitor,AHR activator,APOBEC3G confirm,UDG A3G counter
C=CCOc1ccc(C=Nn2cncn2)cc1OC,1,·,·,·,·,·,·,·
CCCNC(=O)C(=O)NN=Cc1cccs1,9,·,·,·,·,·,·,·
CC(=O)C1=C(S(=O)(=O)c2ccc(C)cc2)CS(=O)(=O)C1,2,2,61*,2,-8,·,78*,-4
CCn1c(CCCCc2n[nH]c(=S)n2CC)n[nH]c1=S,4,-1,47*,1,-6,-1,88*,6
CCOC(=O)C1CCCN(C(=O)Cn2sc3nc(C)cc(C)c3c2=O)C1 (stereo unspecified),8,-5,50*,8,1,-2,78*,-4
CCC(CC)c1nnc(NC(=O)COc2ccc3c(c2)OCO3)s1,1,3,45*,2,19,30,47*,0
COc1ccc(-c2oc(=O)c3cc(OC)c(OC)cc3c2C#CC2(O)CCCCC2)cc1,-24,5,-7,-8,·,10,·,·
COc1cc2c(cc1NC(=O)c1cccnc1)oc1ccccc12,·,1,-3,7,-11,25,·,·
Cc1ccc([C@@H]2[C@@H]3C(=O)N(C)C(=O)[C@@H]3[C@]3(C)C(=O)N(Cc4ccccn4)CC(=O)N23)o1,3,-4,-11,17,0,0,·,·
c1ccc(-c2nn3c(Cn4nnc5ccccc54)nnc3s2)cc1,6,1,46*,24,-15,7,41*,-4
c1cncc(-c2nn3c(Cn4cnc5ccccc54)nnc3s2)c1,3,-1,53*,-45,25,5,13,3
Cc1cccc(OCC(=O)Nc2nc(-c3ccncc3)cs2)c1,0,-1,7,-1,·,-4,·,·
O=C(Nc1nc2ccccc2s1)c1ccc([N+](=O)[O-])o1,3,-3,-11,5,-4,1,·,·
COc1ccc(OCC(=O)NN=C2CCCc3ccccc32)cc1,1,·,·,·,·,·,·,·
Cc1ccc(SSc2cc(C)ccc2N)c(N)c1,3,2,79*,17,-5,58*,86*,·
CCCc1cc(-c2n[nH]c(=S)n2CC)cs1,0,-5,43*,12,-18,3,79*,-5
CCCNC(=O)Cn1sc2nc(C)cc(C)c2c1=O,4,-11,60*,-15,-1,2,77*,0
Cc1ccc(Nc2nnns2)cc1,2,2,41*,-69,-10,4,27*,-4
O=C(NN=C/C(Cl)=C/c1ccccc1)c1ccccn1,5,·,·,·,·,·,·,·
Cc1cccc(NC(=O)CCC(=O)NN=Cc2ccncc2)c1,0,·,·,·,·,·,·,·
S=c1[nH]nc(COc2ccccc2)n1/N=C/c1ccco1,·,-4,59*,-4,7,30,71*,-2
CC(=NNC(=O)c1c(Cl)c(C)nn1C)c1cccc(NC(=O)COc2ccc(Cl)cc2)c1,1,·,·,·,·,·,·,·
COc1ccc(Cl)c(NC(=O)CC(C)=NNC(=O)CCc2ccccc2)c1,5,·,·,·,·,·,·,·
Cc1ccsc1C=NNc1ncnc2nc[nH]c12,15,·,·,·,·,·,·,·
Cc1ccc(C2=NCCn3c2c2ccccc2[n+]3[O-])cc1,4,-5,-4,-3,-7,20,·,·
SMILES,UCH37 inh,APOBEC3A inh,APOBEC3G inh,Arrestin-AP2 inh,PolyA inhibitor,AHR activator,APOBEC3G confirm,UDG A3G counter
O=[N+]([O-])c1cccc(/C=N/n2c(-c3cccnc3)n[nH]c2=S)c1,·,1,69*,-5,13,14,74*,3
Cc1[nH]c(=O)[nH]c(=S)c1C(=O)Nc1ccc(Cl)c(Cl)c1,6,-1,60*,-7,-16,4,74*,-6
Cc1nc2nc(SCc3nc4ccccc4[nH]3)[nH]c2cc1Br,1,-3,-6,-7,12,26,·,·
CCOC(=O)C1=C(C)N(c2ccccc2)C(=O)/C1=C\c1ccc(O)c(OC)c1,2,5,66*,32,7,3,3,·
CCOc1cc(C=NN=C(N)N)ccc1OCc1ccc(Cl)cc1,2,·,·,·,·,·,·,·
Cc1ccc(OC(=O)c2sc(Cl)nc2C)cc1C,3,0,54*,0,5,2,-1,-1
O=[N+]([O-])c1ccc(Cl)c(/C=N/n2c(-c3cccnc3)n[nH]c2=S)c1,·,4,48*,·,12,0,25,·
COc1ccccc1NS(=O)(=O)c1cc(NC(=O)C2CCC2)ccc1N1CCCCC1,2,-1,49*,17,-12,2,77*,-2
CC(=O)Nc1ccc(C=NN2C(C)CCCC2C)cc1 (stereo unspecified),2,·,·,·,·,·,·,·
CCC1(C)CC(C(N)=S)CCO1 (stereo unspecified),5,1,57*,5,9,-1,45*,4
COC(=O)[C@H](C)NC(=O)c1cc2c(cn1)[nH]c1ccccc12,·,0,50*,-15,-2,9,77*,-2
COc1cc(C=Nn2c(-c3cc(C)[nH]n3)n[nH]c2=S)cc(OC)c1OC,3,·,·,·,·,·,·,·
CCC(C)(C)n1nnnc1C(c1ccc2ncccc2c1)N1CCN(c2ccc(O)cc2)CC1 (stereo unspecified),1,2,41*,-5,-7,-1,5,·
Cc1ccc(-c2nc(-c3ccccc3)no2)cc1,-1,0,-2,-13,-9,-10,·,·
Cc1cc(-c2csc(N)n2)c(C)n1C,-1,7,44*,47,5,2,17*,-3
O=C(O)COc1ccccc1C=NNC(=O)Cc1csc(Nc2cccc(C(F)(F)F)c2)n1,5,·,·,·,·,·,·,·
O=C(CSc1nc2ccccc2c(=O)n1CCCO)NCc1ccccc1,0,0,-3,7,2,-1,·,·
